Rows were chosen to be rich in hits. Some 2.7% of all compounds tested hit in one or more screens of this group.
DENV2 CPE: protects cells from dengue virus 2 cytopathic effect; DENV2-infected cells, cytopathic effect rescue, plate reader; CPE inhibition, % at 9.99 µM; 350,000 compounds, 1.7% hits; AID 651640; in the data active = CPE inhibition above about 20%, passing the limit was not always enough; tested in BHK-21 cells;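 also: 0% = median of neutral control wells and 100% = median of positive control wells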
CaV13 FRET inh: Disruptors of the CACNA1D IQ motif to Ca2+-dependent inactivation inhibitor domain association, primary screening, Förster resonance energy transfer in intact living …; HEK cells, CFP/YFP FRET ICDI-IQ, plate reader, 10 min; percent FRET-ratio fall versus neutral wells; inhibition, % at 12.3 µM; 340,000 compounds, 0.098% hits; AID 743397;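 active = mean replicate inhibition of at least 30% and at least 1% of replicates passing that level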;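 also: 0% = median of the neutral control wells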
MLL AF4-AF9 inh: blocks AF4 peptide binding to human AF9 | AlphaScreen, biotin-AF4 peptide binding to FLAG-AF9 | inhibition, % at 10 µM | 350,000 compounds, 0.47% hits | AID 651704;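 active = every replicate reaching a set inhibition limit, whatever the replicate mean, cut at about 25% in these data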;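 also: 0% = plate neutral control median and 100% = total signal loss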
SIRT5 inh: blocks human SIRT5 desuccinylation of peptide; inhibition, % at 15 µM; AID 652115; Purified SirT5, succinyl-peptide AMC, trypsin-coupled fluorescence; 330,000 compounds, 1.1% hits; in the data active = inhibition above about 15%
Target sequence (Q9NXA8 whole entry, looked up): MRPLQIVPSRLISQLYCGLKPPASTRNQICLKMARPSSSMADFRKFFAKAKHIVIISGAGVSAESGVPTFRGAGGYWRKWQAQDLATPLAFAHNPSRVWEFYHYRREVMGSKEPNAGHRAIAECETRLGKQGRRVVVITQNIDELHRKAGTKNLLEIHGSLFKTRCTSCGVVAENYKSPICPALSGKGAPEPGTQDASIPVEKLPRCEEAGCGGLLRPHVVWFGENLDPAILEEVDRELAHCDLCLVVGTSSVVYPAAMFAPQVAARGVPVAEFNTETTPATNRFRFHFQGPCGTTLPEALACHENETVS
S100A4 MyoIIA: inhibitors of human S100A4 binding to myosin IIA peptide; 360,000 compounds, 0.14% hits; S100A4/TAMRA-MyoIIA peptide fluorescence polarization; inhibition, % at 10.7 µM; P26447;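 active = mean inhibition of at least 70% across replicates, with every replicate also reaching that level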
Target sequence (P26447 whole entry, looked up): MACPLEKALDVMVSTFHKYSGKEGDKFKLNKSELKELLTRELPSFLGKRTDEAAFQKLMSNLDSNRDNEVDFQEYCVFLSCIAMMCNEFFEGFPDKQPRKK
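Test system: S100A4 monomer protein. Medium: HEPES buffer with Ca2+, pH 7.2. Reagent: fluorescent myosin IIA peptide, 5 nM. Compound dosing: single-point compound testing. Timing: 5 min between mix addition and reading. Benchmarks: DMSO neutral and TFP positive wells.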
Starred values were filed as active, the others as inactive; u = inconclusive; x = no result shown.

SMILES	DENV2 CPE	CaV13 FRET inh	MLL AF4-AF9 inh	SIRT5 inh	S100A4 MyoIIA
C[C@@H]1CCCCO[C@H](CN(C)S(C)(=O)=O)[C@@H](C)CN([C@H](C)CO)C(=O)c2cc(NC(=O)Nc3ccc(F)cc3)ccc2O1	-9.1	x	-1.4	x	0.3
COC(=O)[C@]12CCCCC=C1N(Cc1cccc3ccccc13)C(=O)[C@H](CC(=O)NCc1ccccc1)C2	-9.7	-10.5	0.1	-3.1	-1.1
O=C1C(NS(=O)(=O)c2ccccc2)=C(N2CCN(c3ccc(F)cc3)CC2)C(=O)c2ccccc21	5.6	-4.4	64.3*	-7.7	-2.2
O=C(C[C@@H]1CC[C@@H](NC(=O)CCN2CCCCC2)[C@@H](CO)O1)Nc1ccc(-c2ccccc2)cc1	13.4	x	3.0	-1.6	-9.8
Cc1cc(O)c(C(C)C)cc1NC(=O)c1ccccc1Cl	27.7*	-4.4	4.5	x	-2.9
C[C@@H]1CN([C@@H](C)CO)C(=O)c2cc(C#Cc3ccccc3)cnc2O[C@H]1CN(C)C(=O)CCN1CCCCC1	2.6	x	13.3	1.9	-2.6
COc1ccc(CN(C)C[C@@H]2OCCCC[C@@H](C)Oc3ccc(NC(=O)CCC(F)(F)F)cc3C(=O)N([C@@H](C)CO)C[C@@H]2C)cc1	-11.7	x	0.6	-1.6	9.1
N#C[C@H]1[C@@H](c2ccccc2C2=CCCCC2)[C@H](CO)N1S(=O)(=O)c1cccc(F)c1	2.9	x	x	x	x
COc1cccc(CNC(=O)C[C@H]2C=C[C@H](NS(=O)(=O)c3ccccc3OC)[C@@H](CO)O2)c1	2.3	x	0.4	-6.2	6.0
CN1CCCCN2[C@H](CO)[C@H](c3ccc(C4=CCCC4)cc3)[C@H]2C1	28.5*	x	7.8	-5.2	10.9
COc1ccc(S(=O)(=O)Nc2ccc3c(c2)C(=O)N([C@@H](C)CO)C[C@H](C)[C@H](CN(C)C(=O)CCCN(C)C)OCCCC[C@@H](C)O3)cc1	19.6	x	-0.8	x	4.9
CCCCNc1c(-c2ccc(-c3ccc(C(C)=O)cc3)c(OC)c2)nc2cc(C)ccn12	60.9*	-5.5	8.0	x	12.0
O=C(C1CCCC1)N1C[C@H]2[C@@H](c3ccccc31)[C@@H](CO)N2C(=O)c1ccccc1	50.8*	x	2.0	-0.2	4.7
C[C@@H](CN1C2=NC[C@H](Cc3ccc(O)cc3)N2C[C@H]1Cc1ccc(O)cc1)NC(=O)CCC1CCCCC1	-13.0	-5.3	17.2	x	-2.1
COc1ccc(S(=O)(=O)N(C)C[C@H]2Oc3cc(C4=CCCC4)ccc3S(=O)(=O)N([C@H](C)CO)C[C@H]2C)cc1	8.8	x	0.0	3.7	-0.4
C[C@H](CO)N1C[C@H](C)[C@@H](CN(C)C(=O)Nc2ccc(C(F)(F)F)cc2)Oc2c(NC(=O)C3CCOCC3)cccc2C1=O	u	x	-1.2	x	-0.4
CC(C)NC(=O)N(C)C[C@@H]1OCCCC[C@@H](C)Oc2ccc(NC(=O)Nc3ccccc3)cc2C(=O)N([C@@H](C)CO)C[C@H]1C	-2.1	x	0.8	8.4	-2.1
CCCNC(=O)Nc1ccc2c(c1)OC[C@H](C)N(Cc1ccccn1)C[C@H](C)[C@H](OC)CN(C)C2=O	-3.3	x	-1.5	-1.1	8.0
COc1ccc(S(=O)(=O)N(C)C[C@H]2Oc3ccc(NC(=O)C4CCCCC4)cc3CC(=O)N([C@H](C)CO)C[C@H]2C)cc1	22.0*	x	0.5	1.7	2.7
C[C@@H]1CCCCO[C@H](CN(C)S(=O)(=O)c2cccs2)[C@@H](C)CN([C@H](C)CO)C(=O)c2cc(NC(=O)CCCCCC(=O)Nc3ccccc3N)ccc2O1	23.9*	x	-2.4	2.2	-25.9
COc1ccc(Cc2nnc(NC(=O)c3ccccc3Cl)s2)cc1OC	40.8*	-5.0	-12.3	1.2	1.9
CC(C)NC(=O)Nc1ccc2c(c1)C(=O)N([C@H](C)CO)C[C@@H](C)[C@H](CN(C)S(=O)(=O)c1ccccc1)OCCCC[C@@H](C)O2	-2.9	x	0.5	5.1	120.9*
COc1ccc(S(=O)(=O)N(C)C[C@@H]2OCCCC[C@H](C)Oc3ccc(NC(=O)NC(C)C)cc3C(=O)N([C@@H](C)CO)C[C@H]2C)cc1	49.2*	x	-1.8	-1.6	3.9
O=S(=O)(N[C@@H]1CC[C@H](CCn2cc(-c3cccnc3)nn2)O[C@H]1CO)c1ccccc1	14.7	x	0.0	8.5	-2.8
O=C(CSc1nc2ccccc2[nH]1)Nc1nc(-c2cccc(Br)c2)cs1	5.7	-2.0	0.9	0.1	-1.3
SMILES	DENV2 CPE	CaV13 FRET inh	MLL AF4-AF9 inh	SIRT5 inh	S100A4 MyoIIA
C[C@H]1O[C@@H](n2cc(F)c(=O)[nH]c2=O)[C@H](O)[C@@H]1O	7.1	-5.3	6.0	-0.7	-6.0
C[C@@H]1CN([C@H](C)CO)C(=O)c2cc(NS(=O)(=O)c3ccc(F)cc3)ccc2O[C@@H](C)CCCCO[C@@H]1CN(C)S(=O)(=O)c1cccs1	-7.0	x	-4.6	8.8	-13.4
COc1ccc(CCN(C)C(=O)c2c(C)nn(CC(C)C)c2Cl)cc1OC	-9.0	-2.3	3.0	-3.3	-3.9
CCCCNc1c(-c2ccc(OC)c(SC(C)CC)c2)nc2cc(C)ccn12 (configuration not stated)	-5.6	-5.0	13.8	x	4.1
COc1ccc(CN(C)C[C@H]2OCCCC[C@H](C)Oc3ccc(NS(=O)(=O)c4ccc(Cl)cc4)cc3C(=O)N([C@@H](C)CO)C[C@H]2C)cc1	-6.6	x	1.9	6.8	-1.5
COC(=O)c1c(NC(=O)C2(C)Cc3ccccc3C(=O)O2)sc2c1CCCC2 (configuration not stated)	x	x	x	19.3*	5.0
COc1ccc2o/c(=N\O)c(C(=O)Nc3ccc(C)cc3)cc2c1	25.2*	-19.7	-1.9	0.0	4.8
